Converted amounts (≈) assume the structure as drawn.

The subject of assay [1] is Aedes albopictus. Description: Insecticidal activity against Asian tiger mosquito fourth-instar larvae after 24 hrs in dark. Type of assay: functional. The essentials:
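Aedes albopictus fourth-instar larvae from a laboratory colony; samples dissolved and serially diluted in acetone, 0.4 mL added to 20 mL dechlorinated water with 30 larvae; held in the dark throughout the trial; mortality read at 24 h, three replications per concentration; LC50 (concentration causing 50% mortality) determined.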

For assay [2], the system named is Aedes albopictus. Description: Insecticidal activity against Asian tiger mosquito fourth-instar larvae irradiated with 2074 uW/cm'2 UV light for 1.5 hrs. Type of assay: functional. To be noted: light or radiation study. The essentials:
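Aedes albopictus fourth-instar larvae from a laboratory colony; acetone-diluted samples (0.4 mL) added to 20 mL dechlorinated water with 30 larvae; 3 h dark incubation, then 1.5 h UV irradiation (300-400 nm, max 365 nm), then 24 h in darkness; mortality from three replications per concentration; LC50 (concentration causing 50% mortality) determined.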

The term LC50 denotes the concentration lethal to half of the exposed cells or organisms. A low value points to greater toxicity. Regarding `C/C=C/C#CC#Cc1ccc(CO)s1`, the 50% lethal concentration (LC50) in the assay with Aedes albopictus [1] was > 10 µg/mL; with Aedes albopictus [2], 0.3 µg/mL (≈ 1.48 µM).
As for `C/C=C/C#CC#Cc1ccc(C(O)CO)s1` (racemic), the LC50 with Aedes albopictus [1] was > 10 µg/mL; in the assay with Aedes albopictus [2], 4.2 µg/mL (≈ 18.1 µM).
In the case of `C/C=C/C#CC#Cc1ccc(C(COC(C)=O)OC(C)=O)s1` (racemic), the results for the 50% lethal concentration (LC50) with Aedes albopictus [1] and with Aedes albopictus [2] were > 10 µg/mL and 0.66 µg/mL (≈ 2.09 µM), respectively.
Turning to `C/C=C/C#CC#Cc1ccc(C(O)CCl)s1` (racemic) [XANTHOPAPPIN B], the median lethal concentration (LC50) in the assay with Aedes albopictus [1] was 5.1 µg/mL (≈ 20.3 µM); in the assay with Aedes albopictus [2] it was 0.53 µg/mL (≈ 2.11 µM).
As to `C/C=C/C#CC#Cc1ccc(C(=O)C(O)(CC(C)=O)c2ccc(C#CC#C/C=C/C)s2)s1` (racemic) [XANTHOPAPPIN C], the median lethal concentration (LC50) in the assay on Aedes albopictus [1] was > 10 µg/mL; in the assay on Aedes albopictus [2], 0.95 µg/mL (≈ 2.08 µM).
As for `C/C=C/C#CC#Cc1cccs1` [XANTHOPAPPIN A], the LC50 was > 10 µg/mL in the assay on Aedes albopictus [1] and 0.71 µg/mL (≈ 4.12 µM) with Aedes albopictus [2].

The record behind these values is ChEMBL document CHEMBL1158046, “Photoactivated insecticidal thiophene derivatives from Xanthopappus subacaulis” (2006).
